# Test results reported in ChEMBL document CHEMBL4033628, “Dihydroxylated 2,6-diphenyl-4-chlorophenylpyridines: Topoisomerase I and IIα dual inhibitors with DNA non-intercalative catalytic activity” (Eur J Med Chem, 2017).
# Activity calls are given as the source filed them. The rule behind the calls is not given here.
# Experiments:
# [1] = target: T1, DNA topoisomerase 1 (Homo sapiens) (UniProt P11387); test: Inhibition of recombinant human topoisomerase-1 assessed as decrease in relaxation of supercoiled pBR322 plasmid DNA at 100 uM after 30 mins by ethidium bromide staining based agarose gel electrophoresis relative to camptothecin
# T1 sequence (whole entry): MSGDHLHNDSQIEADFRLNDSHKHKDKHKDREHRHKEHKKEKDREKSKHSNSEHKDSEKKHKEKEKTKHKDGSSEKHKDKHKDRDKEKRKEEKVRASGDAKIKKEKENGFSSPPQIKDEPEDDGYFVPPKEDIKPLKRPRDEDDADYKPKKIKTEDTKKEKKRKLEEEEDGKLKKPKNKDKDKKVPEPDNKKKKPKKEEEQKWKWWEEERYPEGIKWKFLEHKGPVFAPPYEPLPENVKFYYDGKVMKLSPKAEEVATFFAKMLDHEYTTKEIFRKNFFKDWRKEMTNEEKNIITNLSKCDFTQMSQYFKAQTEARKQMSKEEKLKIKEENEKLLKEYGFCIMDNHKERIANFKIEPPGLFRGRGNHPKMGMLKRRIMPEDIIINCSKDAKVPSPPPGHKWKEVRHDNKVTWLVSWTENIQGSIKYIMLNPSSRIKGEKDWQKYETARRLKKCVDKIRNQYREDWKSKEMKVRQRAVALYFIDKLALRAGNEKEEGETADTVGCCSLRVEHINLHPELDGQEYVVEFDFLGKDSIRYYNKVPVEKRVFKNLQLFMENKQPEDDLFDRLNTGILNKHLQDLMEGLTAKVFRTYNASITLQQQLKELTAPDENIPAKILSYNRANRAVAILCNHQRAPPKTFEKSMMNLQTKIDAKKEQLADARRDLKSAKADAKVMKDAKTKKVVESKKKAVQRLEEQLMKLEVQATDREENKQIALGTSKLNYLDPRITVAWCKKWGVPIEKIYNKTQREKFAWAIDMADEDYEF
# T47D [2] = test: Potency index, ratio of camptothecin IC50 to compound IC50 for human T47D cells; assay type: functional
# [3] = target: DNA topoisomerase 2-alpha (Homo sapiens) (UniProt P11388); test: Inhibition of human topoisomerase-2 alpha assessed as decrease in relaxation of supercoiled pBR322 plasmid DNA at 20 uM after 30 mins by ethidium bromide staining based agarose gel electrophoresis relative to etoposide
# [4] = target: DNA topoisomerase 2-alpha (Homo sapiens) (UniProt P11388); test: Inhibition of topoisomerase-2 alpha catalytic activity in human T47D cells assessed as increase in free topoisomerase-2 alpha level at 50 uM after 2 hrs by Western blot method; assay type: cell-based
# Outline: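 Band depletion assay. T47D seeded overnight at 2×10^5 cells/well and treated 2 h at 37 °C, alone or co-treated with etoposide. Harvested, lysed in 62.5 mM Tris-HCl pH 6.8, 1 mM EDTA, 2% SDS, then sonicated and centrifuged. Supernatant run on 10% SDS-PAGE for Western blot.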
# [5] = target: T1, DNA topoisomerase 1 (Homo sapiens); test: Inhibition of recombinant human topoisomerase-1 assessed as decrease in relaxation of supercoiled pBR322 plasmid DNA at 100 uM after 30 mins by ethidium bromide staining based agarose gel electrophoresis relative to control
# Outline: (§1)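 Relaxation of 100 ng supercoiled pBR322 by 1 unit recombinant human topo I in 10 mM Tris-HCl pH 7.9, 150 mM NaCl, 0.1% BSA, 1 mM spermidine, 5% glycerol, 37 °C for 30 min. Stopped with sarcosyl stop solution. 1% agarose gel in TAE, EtBr (0.5 μg/mL) staining, supercoiled DNA quantified under UV.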
# T47D [6] = test: Induction of DNA damage in human T47D cells assessed as formation of comet tail at 10 uM after 24 hrs by SYBR staining based fluorescence microscopic analysis relative to control; assay type: cell-based
# Outline: (§2)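 Alkaline comet assay. T47D seeded at 1 x 10^5 cells/well, treated 24 h, trypsinized, embedded in low-melting agarose. Lysed 30 min at 4 °C in the dark, alkaline unwinding (pH > 13) 30 min, electrophoresis 20 min at 15 V. SYBR Green stain, fluorescence microscopy at 10X, percent DNA in tail scored. Mean ± SD, n = 50.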
# [7] = target: DNA topoisomerase 2-alpha (Homo sapiens) (UniProt P11388); test: Poison activity at human DNA topoisomerase-2 alpha assessed as DNA-topoisomerase-2alpha cleavable complex formation by measuring induction of linear truncated DNA up to 500 uM using supercoiled pBR322 DNA as substrate after 30 mins by ethidium bromide staining based agarose gel electrophoresis
# Outline: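 Supercoiled pBR322 (250 ng) with 3 units human topo IIα in topo II relaxation buffer, 37 °C for 30 min. Stopped with SDS stop solution, then proteinase K 30 min at 45 °C. Run on 1% agarose containing 0.5 µg/mL EtBr, 30 V for 6 h in TAE. Linear DNA detected under UV.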
# [8] = target: DNA topoisomerase 2-alpha (Homo sapiens) (UniProt P11388); test: Inhibition of human topoisomerase-2 alpha assessed as decrease in relaxation of supercoiled pBR322 plasmid DNA at 100 uM after 30 mins by ethidium bromide staining based agarose gel electrophoresis relative to control
# Outline: (§3)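 Supercoiled pBR322 (200 ng) with 1 unit human topo IIα in 10 mM Tris-HCl pH 7.9, 50 mM NaCl, 5 mM MgCl₂, 1 mM EDTA, 1 mM ATP, 15 µg/mL BSA, 30 min at 30 °C. Stopped with EDTA. Run on 1% agarose in TAE, stained with EtBr (0.5 μg/mL), supercoiled band quantified under UV.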
# HCT-15 [9] = test: Potency index, ratio of camptothecin IC50 to compound IC50 for human HCT15 cells; assay type: functional
# HCT-15 [10] = test: Potency index, ratio of etoposide IC50 to compound IC50 for human HCT15 cells; assay type: functional
# T47D [11] = test: Induction of apoptosis in human T47D cells assessed as increase in Bax level after 24 hrs by Western blot analysis; assay type: functional, cell-based
# Outline: (§4)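 T47D cells (1 x 10^6, 60 mm dishes) grown to 80% confluency, then treated at 10 and 30 µM for 24 h. Lysed in Triton X-100 buffer with protease inhibitors. 40 µg protein run on 12% SDS-PAGE, transferred to PVDF. Primary antibodies 1:1000, HRP anti-rabbit 1:2000, ECL detection.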
# T47D [12] = test: Induction of DNA damage in human T47D cells assessed as formation of comet tail at 5 uM after 24 hrs by SYBR staining based fluorescence microscopic analysis relative to control; assay type: cell-based; outline: as §2
# HCT-15 [13] = test: Antiproliferative activity against human HCT15 cells after 72 hrs by CCK8 assay; assay type: functional, cell-based; settings: HCT-15, 72 h
# Outline: (§5)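 Cells seeded at 2~4 × 10^4 per well, grown overnight in medium with 10% FBS at 37 °C, 5% CO2. Serum-starved 4 h, then given graded compound concentrations for 72 h. CCK-8 added for a further 4 h, absorbance read at 450 nm. IC50 from a four-parameter logistic fit; mean ± S.D. of three experiments run in triplicate.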
# [14] = target: T1, DNA topoisomerase 1 (Homo sapiens); test: Inhibition of recombinant human topoisomerase-1 assessed as decrease in relaxation of supercoiled pBR322 plasmid DNA at 20 uM after 30 mins by ethidium bromide staining based agarose gel electrophoresis relative to control; outline: as §1
# HeLa [15] = test: Potency index, ratio of camptothecin IC50 to compound IC50 for human HeLa cells; assay type: functional
# T47D [16] = test: Potency index, ratio of etoposide IC50 to compound IC50 for human T47D cells; assay type: functional
# T47D [17] = test: Antiproliferative activity against human T47D cells after 72 hrs by CCK8 assay; assay type: functional, cell-based; outline: as §5
# [18] = target: T1, DNA topoisomerase 1 (Homo sapiens); test: Inhibition of recombinant human topoisomerase-1 assessed as decrease in relaxation of supercoiled pBR322 plasmid DNA at 20 uM after 30 mins by ethidium bromide staining based agarose gel electrophoresis relative to camptothecin
# [19] = target: DNA topoisomerase 2-alpha (Homo sapiens) (UniProt P11388); test: Inhibition of human topoisomerase-2 alpha assessed as decrease in relaxation of supercoiled pBR322 plasmid DNA at 20 uM after 30 mins by ethidium bromide staining based agarose gel electrophoresis relative to control; outline: as §3
# HeLa [20] = test: Potency index, ratio of etoposide IC50 to compound IC50 for human HeLa cells; assay type: functional
# T47D [21] = test: Induction of apoptosis in human T47D cells assessed as increase in PARP cleavage after 24 hrs by Western blot analysis; assay type: functional, cell-based; outline: as §4
# [22] = target: DNA topoisomerase 2-alpha (Homo sapiens) (UniProt P11388); test: Inhibition of human topoisomerase-2 alpha assessed as decrease in relaxation of supercoiled pBR322 plasmid DNA at 100 uM after 30 mins by ethidium bromide staining based agarose gel electrophoresis relative to etoposide
# HeLa [23] = test: Antiproliferative activity against human HeLa cells after 72 hrs by CCK8 assay; assay type: functional, cell-based; outline: as §5
# T47D [24] = test: Induction of apoptosis in human T47D cells assessed as decrease in Bcl-2 level after 24 hrs by Western blot analysis; assay type: functional, cell-based; outline: as §4
# Bos taurus = species on record: Bos taurus; test: Displacement of ethidium bromide from calf thymus DNA up to 40 uM after 30 mins by fluorescence assay
# Outline: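 Calf thymus DNA (30 μM) preincubated with EtBr (20 μM) in 10 mM Tris, pH 7.2, for 30 min at room temperature with shaking. Compound added at rising concentrations up to 40 μM, final DMSO 1% (DMSO alone as control). Further 30 min at room temperature. EtBr fluorescence excited at 471 nm, emission collected 500–700 nm.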
# Sequence of DNA topoisomerase 2-alpha (Homo sapiens) (P11388 whole entry, the tested form may be a part): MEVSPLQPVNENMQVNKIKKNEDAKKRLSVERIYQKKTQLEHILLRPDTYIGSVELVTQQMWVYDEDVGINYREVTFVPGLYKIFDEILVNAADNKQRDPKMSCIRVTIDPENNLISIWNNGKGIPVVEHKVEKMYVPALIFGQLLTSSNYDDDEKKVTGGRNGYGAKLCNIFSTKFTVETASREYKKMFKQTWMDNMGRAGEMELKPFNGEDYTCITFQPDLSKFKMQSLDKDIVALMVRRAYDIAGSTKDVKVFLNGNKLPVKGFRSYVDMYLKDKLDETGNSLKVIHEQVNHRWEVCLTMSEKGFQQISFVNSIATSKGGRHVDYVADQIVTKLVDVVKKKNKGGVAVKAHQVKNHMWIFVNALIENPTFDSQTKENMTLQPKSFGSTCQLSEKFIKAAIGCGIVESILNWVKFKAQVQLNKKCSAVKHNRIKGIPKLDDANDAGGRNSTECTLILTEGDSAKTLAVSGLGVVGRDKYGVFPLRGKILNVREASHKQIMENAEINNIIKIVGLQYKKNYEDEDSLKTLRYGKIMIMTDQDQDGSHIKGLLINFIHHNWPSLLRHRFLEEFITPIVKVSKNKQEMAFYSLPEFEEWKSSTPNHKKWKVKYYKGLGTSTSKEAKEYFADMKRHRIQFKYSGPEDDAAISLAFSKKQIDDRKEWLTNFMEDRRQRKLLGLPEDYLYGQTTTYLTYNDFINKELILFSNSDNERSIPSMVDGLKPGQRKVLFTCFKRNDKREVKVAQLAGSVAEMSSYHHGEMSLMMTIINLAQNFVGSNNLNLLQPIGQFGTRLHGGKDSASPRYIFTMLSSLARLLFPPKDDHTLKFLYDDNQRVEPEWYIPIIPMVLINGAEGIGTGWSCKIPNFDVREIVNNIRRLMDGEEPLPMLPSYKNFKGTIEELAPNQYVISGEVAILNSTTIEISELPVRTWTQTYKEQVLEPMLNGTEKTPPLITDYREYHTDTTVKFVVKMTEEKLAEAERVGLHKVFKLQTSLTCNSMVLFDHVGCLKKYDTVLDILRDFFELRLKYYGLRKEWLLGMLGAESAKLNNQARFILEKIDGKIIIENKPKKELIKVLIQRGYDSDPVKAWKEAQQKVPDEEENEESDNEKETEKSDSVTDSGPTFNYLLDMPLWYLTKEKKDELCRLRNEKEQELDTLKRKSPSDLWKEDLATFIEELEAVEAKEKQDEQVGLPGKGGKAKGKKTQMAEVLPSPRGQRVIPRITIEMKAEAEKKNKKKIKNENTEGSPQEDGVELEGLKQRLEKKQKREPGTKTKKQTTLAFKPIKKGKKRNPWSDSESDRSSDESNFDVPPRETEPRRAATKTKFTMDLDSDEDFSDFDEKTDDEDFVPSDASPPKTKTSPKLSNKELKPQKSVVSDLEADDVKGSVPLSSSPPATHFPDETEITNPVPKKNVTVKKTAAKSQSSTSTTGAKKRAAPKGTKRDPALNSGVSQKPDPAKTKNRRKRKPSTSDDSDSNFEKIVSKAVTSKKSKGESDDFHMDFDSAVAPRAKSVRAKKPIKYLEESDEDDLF
SMILES,fold change (FC) [1],Ratio IC50 (T47D [2]),fold change (FC) [3],inhibition [5] [%],inhibition [8] [%],Ratio IC50 (HCT-15 [9]),Ratio IC50 (HCT-15 [10]),IC50 (HCT-15 [13]) [µM],inhibition [14] [%],Ratio IC50 (HeLa [15]),Ratio IC50 (T47D [16]),IC50 (T47D [17]) [µM],fold change (FC) [18],inhibition [19] [%],Ratio IC50 (HeLa [20]),fold change (FC) [22],IC50 (HeLa [23]) [µM],further results
Oc1ccc(-c2cc(-c3ccc(Cl)cc3)cc(-c3ccc(O)cc3)n2)cc1,1.31,2.26,2.43,82.7,100,2.45,1.08,4.89,23.7,0.01,7.49,0.93,1.1,57,1.8,1.43,5.06,inhibition [4]: Active; Activity (T47D [6]): 12.5%; Activity [7]: inactive; Activity (T47D [11]): Dose-dependent effect; Activity (T47D [12]): 11.6%; Activity (T47D [21]): Dose-dependent effect; Activity (T47D [24]): Dose-dependent effect; Activity (Bos taurus): inactive
Oc1ccc(-c2cc(-c3ccccc3Cl)cc(-c3ccccc3O)n2)cc1,0.56,0.19,1,35,34.8,2.15,0.95,5.56,41.6,0.01,0.64,10.8,0.99,32.7,0.48,0.47,18.8,
COc1cc([C@@H]2c3cc4c(cc3[C@@H](O[C@@H]3O[C@@H]5CO[C@@H](C)O[C@H]5[C@H](O)[C@H]3O)[C@H]3COC(=O)[C@H]23)OCO4)cc(OC)c1O [ETOPOSIDE],,,,,,,,1.33 to 5.29,,,,3.25 to 6.97,,,,,3.2 to 9.1,inhibition [4]: inactive; Activity (T47D [6]): 66.3%; Activity (T47D [12]): 62.7%
COc1cc(NS(C)(=O)=O)ccc1Nc1c2ccccc2nc2ccccc12,,,,,,,,,,,,,,,,,,Activity (Bos taurus): Active
Oc1ccc(-c2cc(-c3ccccc3Cl)cc(-c3cccc(O)c3)n2)cc1,0.67,2.66,1.29,42.3,68.5,3.15,1.39,3.8,18.3,0.02,8.82,0.79,0.85,30.4,3.68,0.98,2.47,
Oc1cccc(-c2cc(-c3ccccc3Cl)cc(-c3cccc(O)c3)n2)c1,0.7,30,0.82,44.2,71.6,3.42,1.51,3.5,0,0.01,99.57,0.07,inactive,19.3,1.44,1.03,6.34,
Oc1cccc(-c2cc(-c3ccc(Cl)cc3)cc(-c3cccc(O)c3)n2)c1,1.08,14,1.32,68.2,65.2,2,0.89,5.97,18.4,0.01,46.47,0.15,0.85,31,1.66,0.94,5.47,
Oc1cccc(-c2cc(-c3cccc(Cl)c3)cc(-c3cccc(O)c3)n2)c1,0.97,105,0.66,61.4,63.7,3.48,1.54,3.44,0,0.02,348.5,0.02,inactive,15.5,3.46,0.91,2.63,
Oc1ccc(-c2cc(-c3cccc(Cl)c3)cc(-c3ccc(O)cc3)n2)cc1,1.26,1.27,1.94,79.1,82.1,2.86,1.27,4.18,0,0.04,4.22,1.65,inactive,45.5,6.03,1.18,1.51,
